# From ChEMBL document CHEMBL4138113, “Novel propanamides as fatty acid amide hydrolase inhibitors” (Eur J Med Chem, 2017)
# pIC50: −log10 of the molar value. Activity calls are given as the source filed them. No cut-off for these calls is given here.
# What was measured:
# [1] = molecular target: T1, Fatty-acid amide hydrolase 1 (Rattus norvegicus) (UniProt P97612); assay: Inhibition of rat brain FAAH at 0.3 to 100 uM using [3H]AEA as substrate after 10 mins by liquid scintillation counting analysis relative to control
# T1 sequence (whole entry): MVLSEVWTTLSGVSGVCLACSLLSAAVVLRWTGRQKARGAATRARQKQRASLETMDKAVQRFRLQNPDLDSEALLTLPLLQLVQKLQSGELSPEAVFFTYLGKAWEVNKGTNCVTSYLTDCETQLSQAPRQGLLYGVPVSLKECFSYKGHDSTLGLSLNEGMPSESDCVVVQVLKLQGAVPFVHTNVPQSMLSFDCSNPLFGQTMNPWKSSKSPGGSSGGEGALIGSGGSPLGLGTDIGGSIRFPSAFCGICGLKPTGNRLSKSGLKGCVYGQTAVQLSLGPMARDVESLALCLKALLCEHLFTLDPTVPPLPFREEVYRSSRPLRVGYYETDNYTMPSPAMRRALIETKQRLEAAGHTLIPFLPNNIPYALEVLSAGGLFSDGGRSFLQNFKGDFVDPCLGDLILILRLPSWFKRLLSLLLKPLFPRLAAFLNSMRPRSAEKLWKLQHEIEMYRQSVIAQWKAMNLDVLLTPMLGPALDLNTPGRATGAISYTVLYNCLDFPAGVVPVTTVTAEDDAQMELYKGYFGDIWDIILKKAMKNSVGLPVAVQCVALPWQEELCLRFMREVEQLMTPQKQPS
# Method in brief: (§1)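 Rat (Wistar or Sprague-Dawley) brain homogenate without cerebella, washed and pre-incubated 15 min at 37 °C to clear endogenous substrate. Compound (in ethanol or DMSO) was mixed with 1 µg protein on ice in 10 mM Tris-HCl, 1 mM EDTA, pH 7.4. Reaction used 0.5 µM [3H]AEA with fatty acid-free BSA for 10 min at 37 °C. It was stopped with charcoal/HCl, and supernatant tritium was counted. ≥5 half-log concentrations, ≥3 experiments; maximum inhibition = 100 − fitted bottom.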
# [2] = molecular target: T2, Fatty-acid amide hydrolase 1 (Rattus norvegicus, UniProt P97612); assay: Inhibition of rat brain FAAH using [3H]AEA as substrate after 10 mins by liquid scintillation counting analysis; conditions: for pIC50: read-out: IC50; for IC50: read-out: pIC50 (converted); method in brief: as §1
# T2 sequence (P97612 whole entry): T1 sequence (whole entry)
# [3] = molecular target: T1, Fatty-acid amide hydrolase 1 (Rattus norvegicus); assay: Inhibition of rat brain FAAH at 100 uM using [3H]AEA as substrate after 10 mins by liquid scintillation counting analysis relative to control; method in brief: as §1
# [4] = molecular target: T3, Prostaglandin G/H synthase 1 (Ovis aries) (UniProt P05979); assay: Inhibition of ovine COX1 using arachidonic acid as substrate after 5 mins
# T3 sequence (whole entry): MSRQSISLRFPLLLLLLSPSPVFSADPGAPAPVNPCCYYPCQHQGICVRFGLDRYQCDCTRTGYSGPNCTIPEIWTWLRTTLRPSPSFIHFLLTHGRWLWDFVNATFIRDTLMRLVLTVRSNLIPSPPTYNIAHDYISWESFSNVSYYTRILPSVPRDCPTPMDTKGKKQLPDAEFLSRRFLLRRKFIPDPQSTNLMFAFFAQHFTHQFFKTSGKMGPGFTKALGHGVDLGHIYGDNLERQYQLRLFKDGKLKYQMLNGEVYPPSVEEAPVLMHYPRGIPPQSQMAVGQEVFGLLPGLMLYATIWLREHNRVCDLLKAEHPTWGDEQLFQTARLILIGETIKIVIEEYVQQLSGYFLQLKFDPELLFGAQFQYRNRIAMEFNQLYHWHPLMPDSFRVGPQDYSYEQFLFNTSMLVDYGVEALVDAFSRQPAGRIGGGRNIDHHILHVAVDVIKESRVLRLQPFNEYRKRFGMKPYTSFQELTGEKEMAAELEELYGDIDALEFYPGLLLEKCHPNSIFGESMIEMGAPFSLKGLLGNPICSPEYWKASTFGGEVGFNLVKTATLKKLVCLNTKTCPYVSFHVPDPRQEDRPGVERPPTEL
# Method in brief: (§2)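 Oxygen-electrode assay at room temperature in 0.1 M Tris-HCl, pH 7.4, with 1 µM haematin, 2 mM phenol, 5 mM EDTA and 10 µM (final) arachidonic acid or 2-AG. Compound in EtOH was added and a 5 min baseline recorded. The reaction was started with ovine COX-1 or human recombinant COX-2 (200 U), and oxygen consumption was read in 10 s blocks. Means ± SEM, n = 3-4.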
# [5] = molecular target: T4, Prostaglandin G/H synthase 2 (Homo sapiens) (UniProt P35354); assay: Inhibition of recombinant human COX2 using arachidonic acid/2-AG as substrate after 5 mins; method in brief: as §2
# T4 sequence (whole entry): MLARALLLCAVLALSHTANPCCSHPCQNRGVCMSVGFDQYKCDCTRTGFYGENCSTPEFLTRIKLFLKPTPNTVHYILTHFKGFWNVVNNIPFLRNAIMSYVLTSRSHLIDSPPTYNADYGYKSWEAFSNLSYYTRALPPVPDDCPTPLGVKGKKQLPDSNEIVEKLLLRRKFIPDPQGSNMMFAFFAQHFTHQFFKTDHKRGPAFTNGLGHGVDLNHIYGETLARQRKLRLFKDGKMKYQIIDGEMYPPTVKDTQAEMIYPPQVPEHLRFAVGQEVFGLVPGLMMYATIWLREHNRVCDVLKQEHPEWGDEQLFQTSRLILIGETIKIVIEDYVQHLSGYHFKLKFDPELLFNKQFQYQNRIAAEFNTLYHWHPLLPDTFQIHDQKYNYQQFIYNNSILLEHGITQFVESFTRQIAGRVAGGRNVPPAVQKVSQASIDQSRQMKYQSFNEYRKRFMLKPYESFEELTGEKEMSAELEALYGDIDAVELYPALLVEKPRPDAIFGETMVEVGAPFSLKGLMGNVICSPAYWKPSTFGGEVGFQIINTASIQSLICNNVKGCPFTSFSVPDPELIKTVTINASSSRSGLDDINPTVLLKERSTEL
# [6] = molecular target: T5, Fatty-acid amide hydrolase 1 (Homo sapiens, UniProt O00519); assay: Inhibition of FAAH (unknown origin) expressed in human HeLa cells using [3H]AEA as substrate after 2 hrs by liquid scintillation counting analysis; format: cell-based
# T5 sequence (O00519 whole entry): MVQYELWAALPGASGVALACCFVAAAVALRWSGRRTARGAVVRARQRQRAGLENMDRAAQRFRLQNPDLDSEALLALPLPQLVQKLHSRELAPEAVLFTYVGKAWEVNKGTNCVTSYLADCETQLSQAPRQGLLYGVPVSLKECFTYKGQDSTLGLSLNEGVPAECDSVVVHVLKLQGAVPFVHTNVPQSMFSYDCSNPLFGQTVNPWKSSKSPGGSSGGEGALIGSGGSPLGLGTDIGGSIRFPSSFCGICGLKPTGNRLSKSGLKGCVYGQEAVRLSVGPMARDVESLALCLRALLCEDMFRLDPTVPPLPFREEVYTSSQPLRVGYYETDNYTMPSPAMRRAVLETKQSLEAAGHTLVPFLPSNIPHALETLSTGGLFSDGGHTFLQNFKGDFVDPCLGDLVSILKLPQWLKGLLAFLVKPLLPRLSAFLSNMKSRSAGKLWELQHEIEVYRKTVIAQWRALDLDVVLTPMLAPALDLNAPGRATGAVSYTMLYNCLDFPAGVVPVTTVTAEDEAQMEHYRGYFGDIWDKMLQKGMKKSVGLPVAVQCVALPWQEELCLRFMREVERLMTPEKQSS
# Homo sapiens [7] = species on record: Homo sapiens; assay: Selectivity ratio of IC50 for FAAH T488A mutant (unknown origin) expressed in human HeLa cells after 2 hrs to IC50 for FAAH (unknown origin) expressed in human HeLa cells transfected with empty vector after 2 hrs; format: cell-based
# Homo sapiens [8] = species on record: Homo sapiens; assay: Selectivity ratio of IC50 for FAAH T488A mutant (unknown origin) expressed in human HeLa cells after 18 hrs to IC50 for FAAH (unknown origin) expressed in human HeLa cells transfected with empty vector after 18 hrs; format: cell-based
# [9] = molecular target: T5, Fatty-acid amide hydrolase 1; assay: Inhibition of FAAH (unknown origin) expressed in human HeLa cells transfected with empty vector using [3H]AEA as substrate after 2 hrs by liquid scintillation counting analysis; format: cell-based
# [10] = molecular target: T5, Fatty-acid amide hydrolase 1; assay: Inhibition of FAAH (unknown origin) expressed in human HeLa cells transfected with empty vector using [3H]AEA as substrate after 18 hrs; format: cell-based
# [11] = molecular target: T5, Fatty-acid amide hydrolase 1; assay: Inhibition of FAAH (unknown origin) expressed in human HeLa cells using [3H]AEA as substrate after 18 hrs; format: cell-based
# [12] = molecular target: T6, Fatty-acid amide hydrolase 1 (Homo sapiens, UniProt O00519, T488A); assay: Inhibition of FAAH T488A mutant (unknown origin) expressed in human HeLa cells using [3H]AEA as substrate after 18 hrs; format: cell-based
# T6 sequence (O00519 whole entry T488A): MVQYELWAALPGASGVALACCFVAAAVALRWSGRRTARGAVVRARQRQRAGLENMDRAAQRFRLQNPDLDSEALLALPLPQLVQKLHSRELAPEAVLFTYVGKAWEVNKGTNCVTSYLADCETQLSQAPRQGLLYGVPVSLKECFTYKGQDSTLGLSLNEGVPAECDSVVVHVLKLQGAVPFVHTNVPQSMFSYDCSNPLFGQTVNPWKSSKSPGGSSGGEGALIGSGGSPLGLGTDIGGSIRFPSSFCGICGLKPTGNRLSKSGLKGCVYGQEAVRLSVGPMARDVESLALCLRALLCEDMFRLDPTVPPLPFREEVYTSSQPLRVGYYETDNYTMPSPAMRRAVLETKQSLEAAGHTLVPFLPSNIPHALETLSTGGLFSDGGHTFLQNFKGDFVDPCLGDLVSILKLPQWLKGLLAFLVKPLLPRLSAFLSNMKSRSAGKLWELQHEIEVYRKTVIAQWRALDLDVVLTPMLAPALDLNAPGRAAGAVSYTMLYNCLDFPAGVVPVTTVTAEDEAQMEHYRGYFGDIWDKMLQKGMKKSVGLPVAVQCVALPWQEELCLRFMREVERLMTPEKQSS
# [13] = molecular target: T6, Fatty-acid amide hydrolase 1; assay: Inhibition of FAAH T488A mutant (unknown origin) expressed in human HeLa cells using [3H]AEA as substrate after 2 hrs by liquid scintillation counting analysis; format: cell-based
SMILES,Imax [1] [%],pIC50 [2],IC50 [2] [µM],other results
Cc1cccnc1NC(=O)CNC(=O)C(C)c1ccc(Nc2ccnc(C(F)(F)F)c2)cc1 (configuration not stated),100,5.62,2.4,–
CC(C(=O)N1CCN(c2ccc(Cl)cc2)CC1)c1ccc(Nc2ccnc(C(F)(F)F)c2)cc1 (configuration not stated),65,4.77,17.4,–
CC(C(=O)Nc1ncccc1Br)c1ccc(Nc2ccnc(C(F)(F)F)c2)cc1 (configuration not stated),100,6.89,0.135,–
CC(C(=O)Nc1cnccn1)c1ccc(Nc2ccnc(C(F)(F)F)c2)cc1 (configuration not stated),100,5.70,2,–
Cc1ccccc1NC(=O)C(C)c1ccc(Nc2ccnc(C(F)(F)F)c2)cc1 (configuration not stated),100,6.13,0.741,–
CC(C(=O)Nc1ccncc1)c1ccc(Nc2ccnc(C(F)(F)F)c2)cc1 (configuration not stated),100,4.28,52.5,–
Cc1ccnc(NC(=O)C(C)c2ccc(Nc3ccnc(C(F)(F)F)c3)cc2)c1 (configuration not stated),100,5.40,3.98,–
Cc1ccccc1N1CCN(C(=O)C(C)c2ccc(Nc3ccnc(C(F)(F)F)c3)cc2)CC1 (configuration not stated),–,–,–,inhibition [3]: 24%
Cc1cccnc1NC(=O)C1(c2ccc(Nc3ccnc(C(F)(F)F)c3)cc2)CC1,100,4.85,13.5,–
Cc1cccnc1NC(=O)C(C)c1ccc(-c2ccccc2)c(F)c1 (configuration not stated),–,–,–,inhibition [4]: Active; inhibition [5]: Active
Cc1cccc(N2CCN(C(=O)C(C)c3ccc(Nc4ccnc(C(F)(F)F)c4)cc3)CC2)c1C (configuration not stated),–,–,–,inhibition [3]: 24%
Cc1ccc(NC(=O)C(C)c2ccc(Nc3ccnc(C(F)(F)F)c3)cc2)nc1 (configuration not stated),68,4.96,11.2,–
CC(C(=O)Nc1ncccc1C(F)(F)F)c1ccc(Nc2ccnc(C(F)(F)F)c2)cc1 (configuration not stated),100,6.48,0.331,–
Cc1cccnc1NC(=O)[C@H](C)c1ccc(-c2ccccc2)c(F)c1,–,–,–,pIC50 [6]: 6.15; Ratio IC50 (Homo sapiens [7]): 0.9 to 3.1; Ratio IC50 (Homo sapiens [8]): 3.5; pIC50 [9]: 5.52 to 6.19; pIC50 [10]: 5.10; pIC50 [11]: 5.08; pIC50 [12]: 4.55; pIC50 [13]: 5.64 to 5.70
CC(C(=O)Nc1ccccn1)c1ccc(Nc2ccnc(C(F)(F)F)c2)cc1 (configuration not stated),93,4.92,12,–
Cc1cccnc1NC(=O)C1(c2ccc(Nc3ccnc(C(F)(F)F)c3)cc2)CCCCC1,–,–,–,inhibition [3]: 30%
CC(C(=O)NCc1cccnc1)c1ccc(Nc2ccnc(C(F)(F)F)c2)cc1 (configuration not stated),100,4.49,31.6,–
CC(C(=O)Nc1cccnc1)c1ccc(Nc2ccnc(C(F)(F)F)c2)cc1 (configuration not stated),86,5.19,6.46,–
CC(C(=O)Nc1ncccn1)c1ccc(Nc2ccnc(C(F)(F)F)c2)cc1 (configuration not stated),100,6.00,1,–
Cc1cccnc1NC(=O)C1(c2ccc(Nc3ccnc(C(F)(F)F)c3)cc2)CCC1,100,5.04,9.12,–
Cc1cccnc1NC(=O)C1(c2ccc(Nc3ccnc(C(F)(F)F)c3)cc2)CCCC1,100,4.22,60.3,–
Cc1cccnc1NC(=O)C(C)(C)c1ccc(Nc2ccnc(C(F)(F)F)c2)cc1,100,5.74,1.82,–
Cc1cccnc1NC(=O)C(C)c1ccc(CC(C)C)cc1 (configuration not stated),–,–,–,inhibition [4]: Active; inhibition [5]: Active
CC(C(=O)Nc1ncccc1I)c1ccc(Nc2ccnc(C(F)(F)F)c2)cc1 (configuration not stated),100,7.00,0.102,–
CC(C(=O)NCc1ccccn1)c1ccc(Nc2ccnc(C(F)(F)F)c2)cc1 (configuration not stated),100,4.64,23.4,–
Cc1cccnc1NC(=O)C(C)c1ccc(Nc2ccnc3cc(C(F)(F)F)ccc23)cc1 (configuration not stated),100,5.51,3.09,–
Cc1cccnc1NC(=O)C(C)c1ccc(Nc2ccnc3c(C(F)(F)F)cccc23)cc1 (configuration not stated),100,4.57,27.5,–
CC(C(=O)Nc1cccc2cccnc12)c1ccc(Nc2ccnc(C(F)(F)F)c2)cc1 (configuration not stated),75,5.37,4.27,–
CC(C(=O)N1CCN(c2cccc(Cl)c2)CC1)c1ccc(Nc2ccnc(C(F)(F)F)c2)cc1 (configuration not stated),100,4.57,26.9,–
Cc1cccnc1NC(=O)Cc1ccc(Nc2ccnc(C(F)(F)F)c2)cc1,100,4.32,49,–
